Measurements from ChEMBL document CHEMBL4002622, “A tetramic acid derivative with protein tyrosine phosphatase 1B inhibitory activity and a new nortriterpene glycoside from the Indonesian marine sponge Petrosia sp” (Bioorg Med Chem Lett, 2017).
The source made the active and inactive calls. No cut-off for these calls is given here.

How the values were obtained:
[1] = target: T1, Tyrosine-protein phosphatase non-receptor type 1 (Homo sapiens) (UniProt P18031); assay: Inhibition of PTP1B (unknown origin) at 15.2 to 16 uM using pNPP as substrate preincubated for 10 mins followed by substrate addition measured after 30 mins
T1 sequence (whole entry): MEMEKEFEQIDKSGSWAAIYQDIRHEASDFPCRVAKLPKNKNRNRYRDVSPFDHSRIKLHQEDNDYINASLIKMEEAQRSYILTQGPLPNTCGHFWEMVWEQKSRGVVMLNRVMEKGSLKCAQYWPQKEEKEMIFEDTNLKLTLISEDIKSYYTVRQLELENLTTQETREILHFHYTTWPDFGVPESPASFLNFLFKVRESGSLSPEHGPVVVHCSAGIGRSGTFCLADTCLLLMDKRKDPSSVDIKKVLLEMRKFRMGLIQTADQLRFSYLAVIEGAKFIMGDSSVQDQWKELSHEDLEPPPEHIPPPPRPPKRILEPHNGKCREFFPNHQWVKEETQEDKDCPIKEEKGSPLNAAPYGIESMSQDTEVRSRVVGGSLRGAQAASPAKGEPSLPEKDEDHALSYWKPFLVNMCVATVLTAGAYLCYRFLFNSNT
How it was run: (§1)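 Enzyme (0.5 μg/mL stock) in 50 mM citrate pH 6.0, 0.1 M NaCl, 1 mM DTT, 1 mM EDTA; sample added in CH3OH, preincubated 10 min at 37 °C. pNPP (4.0 mM stock) started reaction, 30 min at 37 °C, stopped with 10 M NaOH; p-nitrophenol read at 405 nm. Inhibition (%) = [1 − (sample − blank)/(control − blank)] × 100; oleanolic acid positive control.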

Huh-7 = assay: Cytotoxicity against human HuH7 cells assessed as decrease in cell viability after 72 hrs by WST1 assay; assay type: functional, cell-based
How it was run: (§2)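 Seeded 1×10^4 cells per well, cultured overnight, then exposed to compound for 72 h; controls got 0.1% EtOH. Medium with WST-1 (0.5 mM WST-1, 0.02 mM 1-PMS) added, 60 min at 37 °C, absorbance 438 nm (reference 620 nm). Viability = treated absorbance/control absorbance × 100 (%).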

A549 = assay: Cytotoxicity against human A549 cells assessed as decrease in cell viability after 72 hrs by WST1 assay; assay type: functional, cell-based; how it was run: as §2
[2] = target: T2, Tyrosine-protein phosphatase non-receptor type 1 (Homo sapiens, UniProt P18031); assay: Inhibition of PTP1B (unknown origin) using pNPP as substrate preincubated for 10 mins followed by substrate addition measured after 30 mins; how it was run: as §1
T2 sequence (P18031 whole entry): T1 sequence (whole entry)

| SMILES | inhibition [1] | IC50 [2] | Activity (Huh-7) | Activity (A549) |
| --- | --- | --- | --- | --- |
| CC(=O)C[C@@H](C)[C@H]1CC[C@H]2C3=C(CC[C@]12C)[C@@]1(C)CC[C@H](O[C@@H]2OC[C@@H](O[C@@H]4O[C@H](CO)[C@H](O)[C@H](O)[C@H]4NC(C)=O)[C@H](O)[C@H]2O[C@@H]2O[C@H](CO[C@@H]4O[C@H](CO)[C@@H](O)[C@H](O)[C@H]4O[C@@H]4O[C@H](CO)[C@@H](O)[C@H](O)[C@H]4O)[C@@H](O)[C@H](O)[C@H]2NC(C)=O)C(C)(C)[C@@H]1CC3 | inactive | – | inactive | inactive |
| CC(=O)N[C@H]1[C@H](O[C@@H]2CO[C@@H](O[C@H]3CC[C@]4(C)C5=C(CC[C@H]4C3(C)C)[C@@H]3CC[C@H]([C@H](C)CC(=O)CC(C)(C)O)[C@@]3(C)CC5)[C@H](O[C@@H]3O[C@H](CO[C@@H]4O[C@H](CO)[C@@H](O)[C@H](O)[C@H]4O[C@@H]4O[C@H](CO)[C@@H](O)[C@H](O)[C@H]4O)[C@@H](O)[C@H](O)[C@H]3NC(C)=O)[C@H]2O)O[C@H](CO)[C@H](O)[C@@H]1O | inactive | – | inactive | inactive |
| CCCCCCCC(C)CCC/C(O)=C1\C(=O)C(C)N(C)C1=O (stereo not drawn) [MELOPHLIN C] | – | 14.6 µM | – | – |

More lines, main results first:

| inhibition [1] | IC50 [2] | SMILES | Activity (Huh-7) | Activity (A549) |
| --- | --- | --- | --- | --- |
| inactive | – | CC(=O)N[C@H]1[C@H](O[C@@H]2CO[C@@H](O[C@H]3CC[C@]4(C)C5=C(CC[C@H]4C3(C)C)[C@@H]3CC[C@H]([C@H](C)CC(=O)C=C(C)C)[C@@]3(C)CC5)[C@H](O[C@@H]3O[C@H](CO[C@@H]4O[C@H](CO)[C@@H](O)[C@H](O)[C@H]4O[C@@H]4O[C@H](CO)[C@@H](O)[C@H](O)[C@H]4O)[C@@H](O)[C@H](O)[C@H]3NC(C)=O)[C@H]2O)O[C@H](CO)[C@H](O)[C@@H]1O | inactive | inactive |
| inactive | – | CC(=O)N[C@H]1[C@H](O[C@@H]2CO[C@@H](O[C@H]3CC[C@@]4(C)[C@@H](CCC5=C6[C@@H](O)C[C@H]([C@H](C)CC(=O)C=C(C)C)[C@@]6(C)CC[C@@]54O)C3(C)C)[C@H](O[C@@H]3O[C@H](CO[C@@H]4O[C@H](CO)[C@@H](O)[C@H](O)[C@H]4O[C@@H]4O[C@H](CO)[C@@H](O)[C@H](O)[C@H]4O)[C@@H](O)[C@H](O)[C@H]3NC(C)=O)[C@H]2O)O[C@H](CO)[C@H](O)[C@@H]1O | inactive | inactive |
